Screening data: PubChem, several laboratories
PfM18AAP inh = PfM18AAP inhibitors, malaria aminopeptidase, primary screen, biochemical, QFRET, recombinant enzyme; M18 aspartyl aminopeptidase (Plasmodium falciparum 3D7); H-Glu-NHMec fluorogenic cleavage; inhibition, % at 7.35 µM; 290,000 compounds, 1.2% hits; AID 1822, 2009;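 active = inhibition above the campaign mean inhibition over all tested compounds plus 3 SD, cut at about 28% in these data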;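 also: 0% = plate median of test compound wells and 100% = 2 mM ZnCl2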
UPR CHOP act = activators of apoptotic CHOP UPR arm, primary screen, cell-based, CHO-CHOP luciferase reporter, luminescence, uHTS; 330,000 compounds, 0.34% hits; activation, % at 10 µM; UPR activation; percent of tunicamycin response over DMSO baseline;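 active = at 10 µM dose, activation of 40% or more, normalized to positive control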;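 also: 100% = tunicamycin at 10 µg/mL and 0% = DMSO alone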
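System: CHO-CHOP luciferase reporter cell line | Buffer or medium: F12 medium containing 10% fetal bovine serum | Doses: One dose, 10 µM in 0.5% DMSO | Times: 6 h compound exposure at 37 °C after overnight seeding | Signal: Luciferase luminescence | Read-out: % activation vs tunicamycin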
p97 ATPase inh = inhibitors of human p97 ATPase, primary screen, biochemical; recombinant p97 ATPase, Kinase-Glo ATP luminescence, 3 h; inhibition, % at 8 µM; 220,000 compounds, 0.42% hits; in the data active = inhibition above about 15%;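 also: 0% = DMSO vehicle and 100% = wells lacking enzyme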
Target sequence (P55072 whole entry, looked up): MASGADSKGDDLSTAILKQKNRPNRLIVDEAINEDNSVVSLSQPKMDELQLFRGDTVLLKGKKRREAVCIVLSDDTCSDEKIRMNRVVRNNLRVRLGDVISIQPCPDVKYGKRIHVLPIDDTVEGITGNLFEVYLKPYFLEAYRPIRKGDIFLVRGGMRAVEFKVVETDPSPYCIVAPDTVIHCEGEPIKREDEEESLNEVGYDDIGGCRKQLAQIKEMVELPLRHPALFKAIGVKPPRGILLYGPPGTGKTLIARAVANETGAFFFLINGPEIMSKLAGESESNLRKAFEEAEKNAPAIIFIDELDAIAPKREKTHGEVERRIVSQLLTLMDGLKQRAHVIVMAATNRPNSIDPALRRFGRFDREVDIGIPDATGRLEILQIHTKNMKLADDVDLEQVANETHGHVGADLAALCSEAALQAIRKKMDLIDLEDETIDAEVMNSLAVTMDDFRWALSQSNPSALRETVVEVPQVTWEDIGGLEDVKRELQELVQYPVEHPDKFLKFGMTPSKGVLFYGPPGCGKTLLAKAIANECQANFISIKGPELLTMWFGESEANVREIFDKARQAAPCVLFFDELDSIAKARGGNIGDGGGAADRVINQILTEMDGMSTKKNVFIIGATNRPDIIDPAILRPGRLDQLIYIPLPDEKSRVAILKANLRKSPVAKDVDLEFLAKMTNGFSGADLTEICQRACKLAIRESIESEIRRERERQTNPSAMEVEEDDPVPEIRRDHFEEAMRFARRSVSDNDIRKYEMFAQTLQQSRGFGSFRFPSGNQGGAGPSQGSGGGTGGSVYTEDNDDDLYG
XBP1 UPR activ = activators of adaptive XBP1 UPR arm, primary screen, cell-based, CHO-XBP1 luciferase reporter, luminescence, uHTS; IRE1-XBP1 UPR activation; percent of tunicamycin response, DMSO as zero; activation, % at 20 µM; 330,000 compounds, 0.33% hits; AID 463104, 2010;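 active = versus positive control, 20 µM dose yields 30% or more activation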;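 also: 100% = tunicamycin at 10 µg/mL and 0% = DMSO only wells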
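Signal: luciferase luminescence; Assay system: CHO-XBP1 luciferase reporter cells; Amount: one thousand reporter cells per well; Dosing: 20 µM single concentration, DMSO 1%; Benchmarks: high control tunicamycin 10 µg/mL final, low control DMSO vehicle only; Schedule: 6 h compound exposure at 37 °C, 5% CO2; Evaluation: percent activation relative to tunicamycin reference.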
CHOP inhibitor = inhibitors of CHOP promoter induction, primary screen, cell-based, unfolded protein response, luciferase reporter; AID 2732, 2010; inhibition, % at 10 µM; CHO-K1 CHOP-promoter luciferase, tunicamycin-induced, 15-18 h; 220,000 compounds, 3.8% hits;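 active = compounds that reduced the stress-induced luciferase reporter signal by more than about 70% of percent inhibition, limit read from the data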;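 also: 0% = tunicamycin plus vehicle and 100% = wells without tunicamycin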
NS3 helicase inh = inhibitors of HCV NS3 helicase, primary screen, biochemical, Cy5 molecular beacon fluorescence. Hepatitis C virus NS3 helicase. NS3 helicase DNA unwinding. inhibition, % at 10.9 µM. 290,000 compounds, 0.56% hits. AID 1800, 2009;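 active = inhibition above the mean of all tested compounds plus 3 SD, set per campaign, cut at about 35% in these data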;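 also: 0% = DMSO wells and 100% = thioflavine S control wells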
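Material: hepatitis C virus NS3 helicase domain fragment enzyme; measured by: Cy5 fluorescence, 0 and 60 min reads; control set: DMSO and thioflavine S; incubation: 60 min unwinding reaction at 25 °C after ATP addition; read-out basis: % inhibition from 60/0 min fluorescence ratio, DMSO 0%, thioflavine S 100%; repeats: singlicate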
Numbers without * were called inactive; · = no result given; ! = a repeat was not active. Most compounds without a hit are left out; they make up all but 4.5% or so of the library.

SMILES | PfM18AAP inh | UPR CHOP act | p97 ATPase inh | XBP1 UPR activ | CHOP inhibitor | NS3 helicase inh
CC(=O)Nc1ccc2nc(NC(=O)c3ccco3)sc2c1 | 6 | 3 | · | -4 | · | -3
CCCOc1cccc(C2C(C(=O)c3ccc(C)o3)=C(O)C(=O)N2c2nc(C)c(C(C)=O)s2)c1 (stereo unspecified) | 17 | 2 | · | -5 | · | 18
CCOc1cc(/C=N/n2c(COc3ccccc3)n[nH]c2=S)ccc1O | 19 | 0 | · | 0 | · | 9
O=C(Nc1ccc(N2CCCCC2)cc1)c1ccccn1 | -3 | -9 | -52 | -10 | 94* | 0
CCCCOc1ccc(CNn2c(C)nc3ccccc3c2=O)cc1 | -3 | 1 | 9 | -2 | 81* | 2
O=C(N/N=C/c1c[nH]c2ccccc12)c1[nH]c2ccc(Br)cc2c1-c1ccccc1 | 4 | · | 9 | · | 92* | -10
O=C(NC1=NCCS1)C1COc2ccccc2O1 (stereo unspecified) | -1 | -11 | -13 | -7 | 76* | 1
COc1cc(OC)c(C2CC(=O)N3CN(c4ccc(C)cc4)CSC3=C2C#N)cc1OC (stereo unspecified) | 31* | 1 | 3 | 1 | 2 | 10
O=C(Nc1ccccc1Oc1cccnc1)C1CCCN(Cc2ccc(F)cc2)C1 (stereo unspecified) | 1 | 1 | · | 0 | · | -2
COc1ccc2cc3c(N)nn(C(=O)Cc4ccccc4OC)c3nc2c1 | 8 | -1 | -12 | 2 | 81* | 7
CC1=C(C)C(=O)C(CCCCC#CCCCC#CCO)=C(C)C1=O | 21 | 0 | -4 | -9 | 73*! | 18
COc1ccc(/C=N/NC(=O)C2c3ccccc3-c3ccccc32)cc1 | 1 | -2 | 2 | -2 | 80* | -15
C/C(=N\NC(=O)c1ccc([N+](=O)[O-])cc1Cl)c1ccccc1 | 6 | 4 | 4 | 6 | 83* | -11
O=C(NCCc1ccccc1)c1ccc2nc(-c3ccco3)c(-c3ccco3)nc2c1 | -2 | -2 | 4 | 1 | -18 | 23
O=C(CSc1nnc(CNc2ccc(F)cc2)o1)OC1CCCCC1 | -3 | 2 | -2 | 0 | 10 | -8
Fc1ccc(CN2CCN(C(=S)NCCc3ccccc3)CC2)c(Cl)c1 | -5 | 0 | 0 | 3 | 85* | -11
Cc1cccc(C)c1OCC(O)CN1CCC(CN2C(=O)c3cccc4cccc(c34)C2=O)CC1 (stereo unspecified) | 2 | 6 | -1 | -1 | 79* | -54
Cc1ccc(C)c(NC(=S)NC(NC(=O)N(C)C)C(Cl)(Cl)Cl)c1 (stereo unspecified) | -15 | -1 | -2 | -3 | -16 | -3
Cc1c(N=NC2=C(O)CCCC2=O)c(=O)n(-c2ccccc2)n1C | 32* | -2 | -2 | -2 | 29 | 9
Cc1ccc(NC(=O)C(C)OC(=O)/C=C/c2ccccc2)cc1 (stereo unspecified) | -6 | -2 | · | -4 | · | -2
CC(=O)c1c(C)[nH]c(C(=O)OCC(=O)Nc2ccc(C)cc2[N+](=O)[O-])c1C | -4 | 3 | -3 | -4 | 89* | -1
Cc1ccc(OCC(=O)N(Cc2nnc(-c3ccccc3Cl)o2)C2CC2)cc1C | · | -1 | · | -1 | · | ·
CCOC(=O)c1csc(NC(=O)CSc2nnnn2-c2ccc(OC)cc2)n1 | -4 | -1 | 2 | -2 | 20 | 3
CC1CC(CC(=O)NNc2nc(-c3ccccc3)cs2)C(=O)O1 (stereo unspecified) | 23 | -1 | 2 | -4 | -7 | -4
COc1ccc([N+](=O)[O-])cc1NC(=O)CSc1nc(C)cc(C)n1 | 30* | -2 | 5 | 0 | 45 | 0
SMILES | PfM18AAP inh | UPR CHOP act | p97 ATPase inh | XBP1 UPR activ | CHOP inhibitor | NS3 helicase inh
O=C(Nc1ccc2c(c1)CCC2)Nc1ccc(F)cc1F | -2 | 4 | · | 4 | · | 8
CCOC(=O)C1CCN(C(=O)CSCc2nc(-c3ccc(OCC)cc3)oc2C)CC1 | 0 | 0 | 0 | 5 | 77* | -5
O=C(COc1ccc(S(=O)(=O)NC2CCCCC2)cc1Cl)Nc1ccc2c(c1)OCO2 | -6 | 2 | -1 | 0 | 86* | -4
COc1ccc2[nH]c3c(c2c1)CCN1C(=O)C(CC(=O)NCc2cccc(C(F)(F)F)c2)C[C@H](C(=O)N(C(C)C)C(C)C)[C@@]31C (stereo partly specified) | · | 3 | · | 12 | · | ·
Clc1ccc(-c2noc(CSc3nnc(Cc4cccs4)n3-c3ccccc3)n2)cc1 | 14 | 0 | -19 | -2 | 81* | 4
Cc1cccnc1NC(=S)Nc1ncccc1C | 1 | 4 | -2 | 1 | -4 | 0
COc1ccccc1NC(=O)C(C)OC(=O)C1COc2ccccc2O1 (stereo unspecified) | · | -1 | · | -4 | · | ·
CO/N=C/NC(=O)NOCc1ncc(C(F)(F)F)cc1Cl | -8 | -3 | -5 | -3 | 12 | 5
Cc1cccc(Oc2cnn(C(C)(C)C)c(=O)c2Cl)c1 | -3 | 3 | -8 | -3 | 71* | -11
O=c1c2c(nc3nc(NCc4cccc(Cl)c4)[nH]n13)CCC2 | -7 | -1 | 4 | -2 | -2 | -2
C(=N\Nc1nc2ccccc2[nH]1)/c1ccccc1 | 9 | 4 | 4 | 2 | 27 | -1
CCOc1cc(CNc2ccc(CNc3ncn[nH]3)cc2)ccc1OCc1ccccc1 | 40* | 0 | 6 | 0 | 26 | -7
CCN(CC)C(=S)SCC(=O)Nc1ccc(S(N)(=O)=O)cc1 | 4 | -1 | 2 | -3 | -15 | 0
C=CCn1c(-c2cccc(OC)c2OC)n[nH]c1=S | 17 | -1 | -2 | -1 | -1 | -10
CCOC(=O)C1=C(COC(=O)C(CC)Oc2ccccc2)NC(=O)NC1C (stereo unspecified) | · | -1 | · | 0 | · | ·
Cc1ccccc1C(=O)Oc1ccc(Sc2ccc(O)cc2)cc1 | -8 | 4 | -2 | 2 | 96* | -2
O=C(Cc1c(F)cccc1Cl)OCN1C(=O)c2ccccc2C1=O | 4 | 1 | · | 2 | · | 7
N#CCCN=C(NS(=O)(=O)c1ccccc1)c1ccccc1 | 4 | 0 | · | -3 | · | 34
CC(C)C(NC(=O)c1ccccc1F)C(=O)NCc1ccc(F)cc1 (stereo unspecified) | -12 | 2 | · | 2 | · | -5
O=C(Nc1ccccc1NC(=O)c1c(F)c(F)c(F)c(F)c1F)c1c(F)c(F)c(F)c(F)c1F | -4 | 2 | -6 | -1 | 77* | -4
